# In ChEMBL document CHEMBL2380219, “Physalin A induces apoptotic cell death and protective autophagy in HT1080 human fibrosarcoma cells” (J Nat Prod, 2013):
# Calls of active or inactive are those of the source. The calls are words filed in the database; no cut-off is given here.
# Columns and labels:
# HT-1080 [1] = experiment: Cytotoxicity against human HT1080 cells assessed as growth inhibition at 1 to 100 uM by MTT assay; type: functional, cell-based; conditions: TDE = time-dependent effect
# HT-1080 [2] = experiment: Cytotoxicity against human HT1080 cells assessed as growth inhibition after 24 hrs by MTT assay; type: functional, cell-based; conditions: HT-1080, 24 h
# HT-1080 [3] = experiment: Cytotoxicity against human HT1080 cells assessed as growth inhibition at 10 uM pretreated with 3MA for 1 hr prior to compound addition measured after 24 hrs by MTT assay; type: functional, cell-based
# How it was run: (§1)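 HT1080 seeded 0.8 × 10^4 cells/well. MTT 2 h at 37 °C, formazan in DMSO, A492 read. Inhibition % calculated against untreated and blank wells.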
# HT-1080 [4] = experiment: Induction of autophagy in human HT1080 cells assessed as upregulation of beclin 1 at 10 uM pretreated with rapamycin for 1 hr prior to compound addition measured after 24 hrs by Western blotting analysis; type: functional, cell-based
# How it was run: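 HT1080 cells pretreated 1 h with 1 mM 3MA or 1 nM rapamycin, then 10 μM added for 24 h. Adherent and floating cells lysed in Hepes pH 7.4/Triton buffer. Equal protein on 12% SDS-PAGE and nitrocellulose, probed for beclin 1 and LC3, ECL detection. Normalized to β-actin, n = 3.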
# PBMC = experiment: Cytotoxicity against human PBMC at 10 to 20 uM after 24 to 48 hrs by MTT assay; type: cell-based
# How it was run: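 PBMC from fresh blood of three healthy male donors. Blood diluted 1:3 in PBS, layered on Ficoll-Hypaque (1.077 g/mL), spun 900g 30 min. Band washed 400g 10 min, cells resuspended in complete RPMI-1640 in 96-well plates. Treated with 0, 10, 20, 40 or 80 μM for 24 and 48 h, then MTT. Means ± SD of three independent experiments.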
# HeLa = experiment: Cytotoxicity against human HeLa cells assessed as growth inhibition after 24 hrs by MTT assay; type: functional, cell-based
# How it was run: (§2)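 Seeded 0.8 × 10^4 cells/well, cultured 24 h, then exposed to 0, 10, 20, 40 or 80 μM for 24 h (DMSO <0.05%) in RPMI 1640 or MEM with 10% FBS. Adherent lines rinsed with PBS, given MTT 2 h at 37 °C. Suspension lines (U937, HL60) given MTT 2 h, then centrifuged. Formazan dissolved in DMSO, A492 read. Inhibition % = (control − sample)/(control − blank) × 100.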
# U-937 = experiment: Cytotoxicity against human U937 cells assessed as growth inhibition after 24 hrs by MTT assay; type: functional, cell-based; how it was run: as §2
# HT-1080 [5] = experiment: Cytotoxicity against human HT1080 cells assessed as growth inhibition at 10 uM pretreated with rapamycin for 1 hr prior to compound addition measured after 24 hrs by MTT assay.; type: functional, cell-based; how it was run: as §1
# A-431 = experiment: Cytotoxicity against human A431 cells assessed as growth inhibition after 24 hrs by MTT assay; type: functional, cell-based; how it was run: as §2
# HT-1080 [6] = experiment: Induction of autophagy in human HT1080 cells at 10 uM by MDC staining-based FACS flow cytometric analysis; type: functional, cell-based; conditions: TDE = time-dependent effect
# How it was run: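 HT1080 cells (3 × 10^5 per flask, grown 24 h) exposed to 10 μM for 12, 24 and 36 h. Cells collected and stained with 0.05 mM MDC at 37 °C for 1 h. MDC-positive ratio measured by flow cytometry, n = 3.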
# HT-1080 [7] = experiment: Induction of apoptosis in human HT1080 cells assessed as increase in FADD protein expression at 10 uM after 6 to 24 hrs by Western blotting analysis; type: functional, cell-based
# How it was run: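 HT1080 cells treated with 10 μM for 6, 12, 18 and 24 h. Adherent and floating cells lysed 60 min at 4 °C in Hepes pH 7.4/1% Triton X-100 buffer with phosphatase and protease inhibitors. Equal protein run on 12% SDS-PAGE, transferred to nitrocellulose, probed with specific antibodies, HRP/ECL detection. Band density normalized to β-actin; n = 3.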
# HT-1080 [8] = experiment: Induction of apoptosis in human HT1080 cells assessed as increase in procaspase-3 cleavage at 10 uM pretreated with rapamycin for 1 hr prior to compound addition measured after 24 hrs by Western blotting analysis; type: functional, cell-based
# How it was run: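 HT1080 cells pretreated 1 h with 1 mM 3MA or 1 nM rapamycin, then co-incubated with 10 μM for 24 h. Adherent and floating cells lysed in Hepes pH 7.4/Triton buffer. 12% SDS-PAGE, nitrocellulose, antibodies against Fas, FADD, caspase-8, caspase-3, PARP and ICAD, ECL detection. Densities normalized to β-actin; n = 3.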
# HT-1080 [9] = experiment: Induction of apoptosis in human HT1080 cells expressing beclin 1 siRNA assessed as suppression of LC31to LC32 conversion at 10 uM after 24 hrs by Western blotting analysis relative to control; type: functional, cell-based
# How it was run: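 Beclin 1 or nonspecific siRNA transfected into HT1080 cells (5 × 10^5 seeded a day earlier; transfection mixture for 7 h at 37 °C, then normal medium, 24 h before harvest). Cells then got 10 μM for 24 h. Adherent plus floating cells lysed in Hepes pH 7.4/Triton buffer at 4 °C for 60 min. Equal protein on 12% SDS-PAGE, nitrocellulose, ECL. Bands normalized to β-actin, n = 3.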
compound,measurement,setting,value
C=C1C(=O)O[C@@H]2C[C@@]1(C)[C@@H]1C(=O)[C@]3(O)O[C@]14[C@@]2(C)OC(=O)[C@@]4(O)CC[C@H]1[C@H]3[C@H](O)C=C2CC=CC(=O)[C@@]21C [PHYSALIN A],growth inhibition (GI),HT-1080 [1],tde
same,IC50,HT-1080 [2],10.7 µM
same,growth inhibition (GI),HT-1080 [3],Active
same,Activity,HT-1080 [4],Active
same,Activity,PBMC,Non-toxic
same,growth inhibition (GI),HeLa,Dose-dependent effect
same,growth inhibition (GI),U-937,Dose-dependent effect
same,growth inhibition (GI),HT-1080 [5],inactive
same,growth inhibition (GI),A-431,Dose-dependent effect
same,Activity,HT-1080 [6],tde
same,Activity,HT-1080 [7],Active
same,Activity,HT-1080 [8],inactive
same,Activity,HT-1080 [9],Active
